Results as given in ChEMBL document CHEMBL4017546, “Small-Molecule Inhibitors of the CD40-CD40L Costimulatory Protein-Protein Interaction” (J Med Chem, 2017).
Converted amounts (≈) assume the structure as drawn. The source made the active and inactive calls. The rule behind the calls is not given here.

Tests used:
[1] = target: T1, CD40-CD40L (Homo sapiens, UniProt P25942+P29965); experiment: Inhibition of human Fc-conjugated CD40/FLAG-tagged biotinylated CD40L costimulatory protein-protein interaction incubated for 1 hr by ELISA-type assay
[2] = target: MAC1-CD40L (Homo sapiens) (UniProt P05107+P11215+P29965); experiment: Inhibition of human Fc-conjugated Mac1/FLAG-tagged biotinylated CD40L protein-protein interaction incubated for 1 hr by ELISA-type assay
In short: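 Fc-conjugated Mac-1 coated overnight at 4°C at 0.4 µg/mL; blocked with PBS/Tween/BSA. FLAG-tagged CD40L at 0.2 µg/mL added with graded compound in HEPES binding buffer (pH 7.2) for 1 h. Detection with anti-FLAG HRP/TMB at 450 nm. Data converted to percent inhibition and fitted to a log inhibitor curve.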

[3] = Solubility of the compound in water; type: physicochemical; details: buffer
In short: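 Saturated solution in distilled water, concentration measured by C18 HPLC (60:40 water:acetonitrile, 2.0 mM ammonium acetate, UV 254 nm). Calibration standards were made from known amounts dissolved in 20% w/v aqueous HPβCD. Compounds were tested as triethylamine salts unless stated otherwise.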

[4] = tested on: Mus musculus; experiment: Toxicity in C57BL6 mouse implanted with BALB/c mouse skin graft at 30 mg/kg, sc administered daily for 2 weeks; type: organism-based; details: in vivo, 336 h
In short: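 C57BL/6 recipients carried full-thickness BALB/c ear skin grafts on the dorsal thorax. They received CTLA4-Ig 250 μg on days 0, 2, 4 and 6, plus compound at 30 mg/kg s.c. daily in 20% w/v HPβCD over two weeks, and were watched for signs of toxicity. 5–8 mice per group.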

[5] = target: T1, CD40-CD40L; experiment: Inhibition of interaction of CD40 in human THP-1 cells with recombinant human CD40L assessed as reduction in CD40L-induced […] upregulation after 48 hrs by DAPI-staining based flow cytometric analysis; type: cell-based
In short: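 THP-1 cells serum-starved 24 h, then stimulated with rhCD154 (MegaCD40L) at 0.5 µg/mL plus graded compound in FBS-free RPMI for 48 h at 37°C, 5% CO2. Stained for HLA-DR, then DAPI just before flow cytometry. Marker quantified in live (DAPI-negative) cells.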
Target sequence in this assay (P25942 21-277 limits assumed): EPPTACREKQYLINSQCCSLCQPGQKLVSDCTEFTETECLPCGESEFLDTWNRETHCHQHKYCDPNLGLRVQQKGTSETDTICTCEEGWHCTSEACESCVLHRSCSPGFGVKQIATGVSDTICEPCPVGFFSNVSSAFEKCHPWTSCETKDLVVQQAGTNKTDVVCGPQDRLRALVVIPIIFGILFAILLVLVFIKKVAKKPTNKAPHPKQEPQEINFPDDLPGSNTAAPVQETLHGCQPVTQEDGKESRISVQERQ
Target sequence in this assay (P29965 113-261 partner limits assumed): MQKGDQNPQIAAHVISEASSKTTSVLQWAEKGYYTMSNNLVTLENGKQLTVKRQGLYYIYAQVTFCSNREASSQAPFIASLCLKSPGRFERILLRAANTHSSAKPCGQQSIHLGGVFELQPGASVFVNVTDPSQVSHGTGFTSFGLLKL

[6] = tested on: Salmonella typhimurium; experiment: Mutagenicity in Salmonella typhimurium TA100 up to 500 uM measured daily up to day 6 by Ames test; type: toxicity; details: salmonella enterica subsp. enterica serovar typhimurium
In short: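 Muta-Chromplate Ames format with S. typhimurium TA-100, reconstituted and grown overnight (16–18 h) at 37°C, then added to reaction mixture with compound at 0.1 to 500 μM (DMSO ≤2.5% final). Plated one plate per condition, incubated at 37°C, positive wells counted daily. Controls were background, NaN3 positive and sterility plates; significance from the manufacturer's tables.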

[7] = target: T1, CD40-CD40L; experiment: Inhibition of interaction of CD40 in human B cells with recombinant human CD40L assessed as reduction in CD40L-induced cell proliferation after 48 hrs by BrdU incorporation-based ELISA
In short: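 CD19+ B cells from healthy-donor PBMC (magnetic bead selection, >90% CD19+) at 2 × 10^5 cells/mL in IMDM with 10% FBS, ITS and rhIL-4 at 0.2 µg/mL. Activated with rhCD154 (MegaCD40L) at 0.1 µg/mL plus graded compound for 48 h. BrdU then added for another 48 h; incorporation read by colorimetric ELISA.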
Target sequence in this assay (P25942 21-277 limits assumed): as the sequence (P25942 21-277 limits assumed) above
Target sequence in this assay (P29965 113-261 partner limits assumed): as the sequence (P29965 113-261 partner limits assumed) above

[8] = target: T1, CD40-CD40L; experiment: Inhibition of interaction of CD40 in promoter/enhancer region of aicda-fused Ds-Red reporter transfected human B cells with recombinant human CD40L assessed as reduction in CD40L/IL-4-induced B cell activation by measuring AID expression after 2 days by flow cytometric analysis
In short: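 Primary human B cells transduced by spinoculation (1.5 h, 2,500g, 32°C, polybrene 8 µg/mL) with aicda promoter/enhancer–DsRed lentivirus. Cells at 1.25 × 10^5/mL in IMDM with 10% FBS, stimulated with IL-4 and CD40L (each 0.2 µg/mL) plus graded compound for 2 days at 37°C. DsRed read by flow cytometry. Anti-CD40L mAb 33.3 nM and CpG 1 µg/mL as controls; n=3.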

[9] = Elimination half life in C57BL6 mouse at 60 mg/kg, sc administered as single dose measured up to 24 hrs by HPLC analysis; type: ADME, organism-based; details: in vivo, read-out: beta t1/2 (converted)
In short: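 Single s.c. dose of 1.6 mg/mouse (~60 mg/kg) in 250 µL 20% w/v HPβCD to male C57BL/6 mice, 10 weeks old (n = 4). Tail blood (50 µL) drawn at 0, 0.5, 1, 2, 4, 6 and 24 h. Plasma quantified by C18 HPLC (60:40 water:acetonitrile with 2.0 mM ammonium acetate, 254 nm), calibration linear over 1 to 500 µg/mL.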

[10] = target: T1, CD40-CD40L; experiment: Inhibition of interaction of CD40 (unknown origin) transfected in HEK Blue cells with recombinant human CD40L assessed as reduction in CD40L-induced NF-kappaB activation after 18 hrs by spectrophotometry based SEAP reporter gene assay; type: cell-based
[11] = tested on: Mus musculus; experiment: In vivo inhibition of alloantigen-induced T cell response in sc dosed BALB/c mouse injected with DBA-2 mouse splenocytes assessed as reduction in splenocyte-mediated increase in draining popliteal lymph node cells administered as bid from 1 day before alloantigen challenge to 3 days post alloantigen challenge; type: functional, organism-based
In short: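 Female BALB/c recipients (10–12 weeks) got a footpad injection of 1 × 10^7 splenocytes from male DBA-2 donors. Compound given s.c. at 20–60 mg/kg b.i.d. from day -1 to 3 in 20% HPβCD; MR-1 anti-CD40L (20 mg/kg, days -1 and 0) as positive control. Draining popliteal nodes taken 3 days after challenge and cells counted; n = 3–4 per group, mean ± SD.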

[12] = tested on: THP-1; experiment: Cytotoxicity against human THP1 cells assessed as reduction in cell viability at 100 uM after 48 hrs by MTT assay; type: cell-based; details: thp-1, 48 h
In short: (§1)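 THP-1 cells grown in RPMI-1640 with 10% FBS, starved 24 h in FBS-free medium, then seeded at 50,000 cells/well with compounds diluted in the same medium. Incubated 48 h at 37°C, MTT added for a further half hour, formazan read at 490 nm. Data converted to percent inhibition; duplicate or triplicate wells, at least three independent experiments.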

[13] = Inhibition of human Fc-conjugated TNF-R/FLAG-tagged biotinylated TNFalpha protein-protein interaction incubated for 1 hr by ELISA-type assay
[14] = species: Homo sapiens; experiment: Selectivity ratio of IC50 for human Fc-conjugated TNF-R/FLAG-tagged biotinylated TNFalpha protein-protein interaction to IC50 for human Fc-conjugated CD40/FLAG-tagged biotinylated CD40L costimulatory protein-protein interaction
In short: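 Cell-free plate binding: TNF-R-Fc and CD40-Fc each coated at 0.3 µg/mL. FLAG-tagged TNF-α or CD40L, each at 0.02 µg/mL, added with graded compound for 1 h in HEPES buffer, pH 7.2. Anti-FLAG HRP/TMB detection at 450 nm. IC50s come from log inhibitor fits.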

[15] = target: T1, CD40-CD40L; experiment: Ratio of IC50 for human Fc-conjugated CD40/FLAG-tagged biotinylated CD40L costimulatory protein-protein interaction in presence of Triton-X 100 to IC50 for human Fc-conjugated CD40/FLAG-tagged biotinylated CD40L costimulatory protein-protein interaction in absence of Triton-X 100; type: protein assay
In short: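 CD40-Fc (0.3 µg/mL) coated, FLAG-CD40L (0.02 µg/mL) binding, 1 h, anti-FLAG HRP/TMB read at 450 nm. Run with and without the non-ionic detergent Triton X-100 at 0.01% to test for colloidal aggregation. IC50 taken from log inhibitor vs. response fits in each condition.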
Target sequence in this assay (P25942 21-277 limits assumed): as the sequence (P25942 21-277 limits assumed) above
Target sequence in this assay (P29965 113-261 partner limits assumed): as the sequence (P29965 113-261 partner limits assumed) above

[16] = tested on: THP-1; experiment: Cytotoxicity against human THP1 cells assessed as reduction in cell viability at 100 to 200 uM after 48 hrs by MTT assay; type: cell-based; details: thp-1, 48 h; in short: as §1

Chain of MAC1-CD40L (Homo sapiens) (P05107 whole entry, looked up, other chains not shown): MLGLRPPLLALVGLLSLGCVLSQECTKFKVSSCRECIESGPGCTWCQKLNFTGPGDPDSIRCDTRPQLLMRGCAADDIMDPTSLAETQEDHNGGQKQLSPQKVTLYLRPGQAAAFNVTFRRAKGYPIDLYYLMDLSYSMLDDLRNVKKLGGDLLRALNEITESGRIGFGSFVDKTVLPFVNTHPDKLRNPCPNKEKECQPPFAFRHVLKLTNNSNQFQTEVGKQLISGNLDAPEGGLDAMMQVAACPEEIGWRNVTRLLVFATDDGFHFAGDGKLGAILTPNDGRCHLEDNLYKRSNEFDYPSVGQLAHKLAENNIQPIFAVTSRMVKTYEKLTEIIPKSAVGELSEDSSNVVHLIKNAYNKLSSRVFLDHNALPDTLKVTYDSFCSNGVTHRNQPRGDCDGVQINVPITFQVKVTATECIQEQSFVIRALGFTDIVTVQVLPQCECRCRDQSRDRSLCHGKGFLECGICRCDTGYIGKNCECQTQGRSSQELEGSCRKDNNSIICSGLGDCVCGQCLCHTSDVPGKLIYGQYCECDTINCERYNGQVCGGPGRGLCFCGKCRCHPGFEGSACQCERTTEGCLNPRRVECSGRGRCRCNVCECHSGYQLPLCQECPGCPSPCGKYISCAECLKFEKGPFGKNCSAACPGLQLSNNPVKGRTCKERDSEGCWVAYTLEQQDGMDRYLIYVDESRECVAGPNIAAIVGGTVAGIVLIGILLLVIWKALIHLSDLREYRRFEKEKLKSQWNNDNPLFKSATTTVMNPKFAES
Chain of MAC1-CD40L (Homo sapiens) (P29965 whole entry, looked up, other chains not shown): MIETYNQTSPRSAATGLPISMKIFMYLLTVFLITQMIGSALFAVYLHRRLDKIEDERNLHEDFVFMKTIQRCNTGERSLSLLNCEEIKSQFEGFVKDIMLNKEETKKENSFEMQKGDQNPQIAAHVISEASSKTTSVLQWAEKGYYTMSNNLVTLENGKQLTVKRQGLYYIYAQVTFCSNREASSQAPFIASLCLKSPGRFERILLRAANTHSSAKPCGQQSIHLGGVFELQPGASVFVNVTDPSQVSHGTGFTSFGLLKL

Row | Compound | IC50 [1] [µM] | inhibition [1] | inhibition [2] | IC50 [10] [µM] | inhibition [10] | IC50 [13] [µM] | Ratio IC50 [14] | further results
1 | COC(=O)c1ccc(C(=O)Nc2ccc(-c3ccc(C(=O)Nc4cccc5cccc(S(=O)(=O)O)c45)cc3)cc2)cc1 | 0.17 | Dose-dependent effect | Active | 17.1 | Dose-dependent effect | 992 | – | solubility [3]: 240 µM (≈ 139 µg/mL); Activity [4]: Non-Toxic; inhibition [5]: Dose-dependent effect; Activity [6]: Non-Toxic; inhibition [7]: Dose-dependent effect; IC50 [8]: 4.5 µM; inhibition [8]: Dose-dependent effect; half-life [9]: 2 h; inhibition [11]: Active; Activity [12]: Non-Toxic
2 | O=C(Nc1ccc(-c2ccc(C(=O)Nc3cccc4cccc(S(=O)(=O)O)c34)cc2)cc1)c1ccc2[nH]nnc2c1 | 0.99 | Dose-dependent effect | – | – | – | > 1000 | > 100 | –
3 | O=C(Nc1ccc2c(O)c(/N=N/c3ccc(/N=N\c4ccc(S(=O)(=O)O)cc4)cc3S(=O)(=O)O)c(S(=O)(=O)O)cc2c1)Nc1ccc2c(O)c(/N=N/c3ccc(/N=N\c4ccc(S(=O)(=O)O)cc4)cc3S(=O)(=O)O)c(S(=O)(=O)O)cc2c1 | 2.26 | – | Active | 42.7 | Dose-dependent effect | – | – | –
4 | O=C1OC2(c3ccccc31)c1cc(I)c(O)c(I)c1Oc1c2cc(I)c(O)c1I | – | – | – | – | – | – | – | Ratio IC50 [15]: 1.04
5 | CSCC[C@H](NC(=O)[C@@H](NC(=O)[C@H](Cc1ccc(O)cc1)NC(=O)[C@H](Cc1ccc(O)cc1)NC(=O)CNC(=O)[C@H](CCCCN)NC(=O)[C@H](CCCCN)NC(=O)[C@H](C)NC(=O)[C@H](Cc1c[nH]c2ccccc12)NC(=O)[C@H](CCC(N)=O)NC(=O)[C@H](CC(C)C)NC(=O)[C@@H](N)C(C)C)[C@@H](C)O)C(=O)N[C@@H](CCCCN)C(=O)N[C@@H](CO)C(=O)N[C@@H](CC(N)=O)C(=O)O | – | inactive | – | – | – | – | – | –
6 | O=C(Nc1ccc(C(=O)Nc2cccc3cccc(S(=O)(=O)O)c23)cc1)c1ccc([N+](=O)[O-])cc1 | – | – | Active | – | – | > 1000 | > 100 | –
7 | O=C(Nc1ccc(-c2ccc(C(=O)Nc3cccc4cccc(S(=O)(=O)O)c34)cc2)cc1)c1ccc([N+](=O)[O-])cc1 | 0.31 | Dose-dependent effect | Active | 10.3 | Dose-dependent effect | > 1000 | – | solubility [3]: 7 µM (≈ 3.97 µg/mL); inhibition [5]: Dose-dependent effect; Activity [6]: Non-Toxic; inhibition [7]: Dose-dependent effect; IC50 [8]: 13.2 µM; inhibition [8]: Dose-dependent effect; Activity [12]: Non-Toxic
8 | Nc1ccc(C(=O)Nc2ccc(-c3ccc(C(=O)Nc4cccc5cccc(S(=O)(=O)O)c45)cc3)cc2)cc1 | 301 | – | Active | – | – | 887 | > 100 | Activity [16]: Toxic
9 | O=C(Nc1ccc(-c2ccc(C(=O)Nc3ccc(C(=O)O)c4ccccc34)cc2)cc1)c1ccc([N+](=O)[O-])cc1 | 0.36 | Dose-dependent effect | Active | 9.4 | Dose-dependent effect | > 1000 | – | solubility [3]: 17 µM (≈ 9.04 µg/mL); inhibition [5]: Dose-dependent effect; inhibition [7]: Dose-dependent effect; IC50 [8]: 15.9 µM; inhibition [8]: Dose-dependent effect; Activity [16]: Toxic
10 | H-VLQWAEKGYYTMSNN-OH | 154 | – | – | – | – | – | – | –
11 | O=C(Nc1ccc(-c2ccc(C(=O)Nc3ccc(S(=O)(=O)O)c4ccccc34)cc2)cc1)c1ccc([N+](=O)[O-])cc1 | 2.33 | Dose-dependent effect | – | – | – | 479 | > 100 | –
